Only some compounds are listed: those with a hit (about 7.2% of all), similar ones and a draw of the others.
PostGolgi ctrl: growth of the yeast control strain, post-Golgi counter-screen; efflux-deficient yeast background strain, growth absorbance A615, 16 h; inhibition, % at 10 µM; 98,000 compounds, 5% hits
E coli WT exp: growth inhibitors of E. coli BW25113 wild type; OD600 absorbance; growth inhibition, % at 100 µM; 98,000 compounds, 0.15% hits;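 active means growth inhibition above about 50% at one test dose, limit read from the data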;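 further: growth measured after 20 h incubation at 37 °C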
PostGolgi yeast: growth inhibition of a yeast mutant, post-Golgi transport screen; post-Golgi transport phenotypic cell assay; inhibition, % at 10 µM; 98,000 compounds, 0.9% hits;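 further: yeast cells grown in 1536-well plates; yeast grown about 18 h at 30C before absorbance read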
PLAP act: activates human placental alkaline phosphatase. purified PLAP enzyme, luminescent substrate read-out; stronger effect = higher value. 96,000 compounds, 1.2% hits. P05187. activation fold at 20 µM; in the data active means activation fold above about 2
Ecoli tolC: blocks growth of E. coli BW25113 tolC mutant. OD615. growth inhibition, % at 10 µM (by protocol). 65,000 compounds, 2.2% hits. AID 573;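 active means growth inhibition at or above a cutoff equal to the mean over every tested compound plus 3 SD, cut at about 60% in these data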;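 further: growth measured after 20 h incubation at 37 °C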
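Test system: tolC-deleted E. coli BW25113; medium: LB with kanamycin 50 µg/mL; compound: single-point testing at 10 µM; incubation: 20 h compound exposure of bacteria at 37 °C; signal: OD at 615 nm; evaluation: growth inhibition in percent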
The depositor's hits bear a star. Unless noted, no stated cut-off is given here; in the data, active means inhibition above about 30%; inactive means the rest.

`COCc1cc(=O)[nH]c(/N=C(\N)Nc2cccc(C)c2)n1` gave PostGolgi ctrl -0.6, E coli WT exp -2.0, PostGolgi yeast 1.0 and PLAP act 2.4*.
Screening OC(Cn1cncn1)c1ccc(Cl)cc1 (stereo not drawn) returned PostGolgi ctrl -4.7, E coli WT exp -3.0, PostGolgi yeast 4.4, PLAP act 0.9 and Ecoli tolC 4.4.
For COCCOc1nc2c(c(=O)n(C)c(=O)n2C)n1Cc1cccc(OC)c1 the results were PostGolgi ctrl 13.6, E coli WT exp -3.0, PostGolgi yeast -3.4 and PLAP act 1.
`CCn1c(CSc2nc3ccccc3s2)nnc1SCC(=O)c1ccc(O)c(O)c1` gave PostGolgi ctrl -16.9, E coli WT exp -4.0, PostGolgi yeast 18.6 and PLAP act 0.5.
`Nc1nc(SCC(=O)Nc2ccccc2Sc2ccccc2)n[nH]1` gave PostGolgi ctrl 6.5, E coli WT exp -1.0, PostGolgi yeast -3.5 and PLAP act 2.3*.
For COc1ccc(NC(=O)/C(Cl)=C(/Cl)S(=O)Cc2ccccc2)cn1 (stereo not drawn) the results were PostGolgi ctrl 80.2*, E coli WT exp 8.0, PostGolgi yeast 107.2* and PLAP act 0.8.
`COCc1cc(=O)[nH]c(/N=C(\N)Nc2ccc(Oc3ccccc3)cc2)n1` gave PostGolgi ctrl 3.9, E coli WT exp -13.0, PostGolgi yeast 5.7, PLAP act 1.7 and Ecoli tolC 16.8.
`CCN(CC)S(=O)(=O)c1ccc2oc(C(=O)NCC3COc4ccccc4O3)c(C)c2c1` (stereo not drawn) gave PostGolgi ctrl 34.8*, E coli WT exp 0.0, PostGolgi yeast -9.6, PLAP act 1.4 and Ecoli tolC 38.1.
`CCCc1cc(=O)[nH]c(SCC(=O)N2CCN(S(=O)(=O)c3ccc(C)cc3)C2)n1` gave PostGolgi ctrl 2.2, E coli WT exp 2.0, PostGolgi yeast 3.2, PLAP act 1.2 and Ecoli tolC 5.9.
For CC(C)N(C(=O)CSc1nnnn1C1CCCC1)C(C)C the results were PostGolgi ctrl 6.7, E coli WT exp -1.0, PostGolgi yeast -8.9, PLAP act 1.1 and Ecoli tolC -2.3.
`COC(=O)c1cc(NC2c3ccccc3C(=O)N2CCN2CCOCC2)cc(C(=O)OC)c1` (stereo not drawn) gave PostGolgi ctrl 7.8, E coli WT exp 6.0, PostGolgi yeast -4.8, PLAP act 1.6 and Ecoli tolC 1.8.
`CCCCN(CC)c1nc(N)c2c(N)nc(OCC)cc2c1C#N` gave PostGolgi ctrl 75.8*, E coli WT exp -10.0, PostGolgi yeast 2.4 and PLAP act 0.8.
Screening Cc1ccccc1CS(=O)(=O)c1nnc([C@H](CC(C)C)NC(=O)OC(C)(C)C)o1 returned PostGolgi ctrl 44.7*, E coli WT exp 12.0, PostGolgi yeast 41.1*, PLAP act 1 and Ecoli tolC -1.4.
Screening O=C(NC(=S)N1CCCCC1)C12CC3CC(CC(C3)C1)C2 returned PostGolgi ctrl 33.3*, E coli WT exp 3.0, PostGolgi yeast 20.7 and PLAP act 0.9.
COC(=O)c1sccc1NC(=O)c1ccc(Cl)s1 was read as PostGolgi ctrl 11.3, E coli WT exp -9.0, PostGolgi yeast 17.8, PLAP act 0.8 and Ecoli tolC 72.4*.
N#Cc1ccc(-n2nccc2-c2cnc3n(c2=O)CCS3)cc1 was read as PostGolgi ctrl 1.9, E coli WT exp -4.0, PostGolgi yeast 0.9 and PLAP act 0.8.
`Cc1cc(C(=O)NNC(=S)NCC2CCCO2)cs1` (stereo not drawn) gave PostGolgi ctrl 3.8, E coli WT exp -3.0, PostGolgi yeast -7.8 and PLAP act 2.2*.
For Brc1ccccc1Cn1c(-c2cncs2)nc2ccccc21 the results were PostGolgi ctrl 62.6*, E coli WT exp -1.0, PostGolgi yeast 8.3, PLAP act 0.8 and Ecoli tolC 62.4*.
COc1ccc(NC(=O)N(Cc2cc3cc(OC)ccc3[nH]c2=O)CC2CCCO2)cc1 (stereo not drawn) was read as PostGolgi ctrl 36.5*, E coli WT exp 3.0, PostGolgi yeast 0.2, PLAP act 1.6 and Ecoli tolC -0.6.
Screening C=CCn1c(SCc2ccccc2)nnc1-c1cccnc1 returned PostGolgi ctrl 5.8, E coli WT exp 0.0, PostGolgi yeast -1.8, PLAP act 0.7 and Ecoli tolC -1.6.
O=C(O)c1cccc2c1C(=O)N(Cc1ccncc1)C2 was read as PostGolgi ctrl 34.8*, E coli WT exp 1.0, PostGolgi yeast -11.7, PLAP act 1 and Ecoli tolC -13.2.
For O=C(OCC#CCSc1nc2ccccc2s1)c1ccco1 the results were PostGolgi ctrl 17.0, E coli WT exp -8.0, PostGolgi yeast -2.8, PLAP act 1.1 and Ecoli tolC 46.0.
Screening CCOC(=O)C1C(=O)OC(C)(C)C1C(C)C(=O)c1ccccc1 (stereo not drawn) returned PostGolgi ctrl 1.6, E coli WT exp 0.0, PostGolgi yeast 16.1 and PLAP act 0.9.

Bioassay records (PubChem)
